In publication PMC3064895 (Cancer Chemotherapy and Pharmacology, 2010):
Values joined by “and” are separate entries in the source; they are usually repeats but may differ in a detail not shown here. Equal values may be shown once. “Also recorded” adds a separate entry of the source. Read-outs that look alike come from different tables or passages of the source.

Assays:
[1] = cited from earlier work; for Incidence of treatment-emergent cardiac ischemia/infarction AEs: final safety analysis
[2] = Plasma pharmacokinetics at steady state of sorafenib; type: in vivo, patients with advanced cancer; details: for AUC / Cmax: geometric mean (% CV); for AUC: AUC(0–12), n = 14; for Cmax: C max
Efficacy: tumor response = type: in vivo, patients with advanced cancer
Summary of the method: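 Adults with advanced cancer took the oral multitargeted kinase inhibitor at 400 mg bid, continuously, in 28-day cycles until progression or intolerance. Tumors were measured at screening and every 2 cycles and assessed locally by RECIST. Patients with ≥1 dose were included; patients were evaluable if radiologically re-evaluated or if they stopped for death or progression before re-evaluation. Descriptive statistics were used, with Kaplan–Meier for PFS.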

[3] = Left ventricular ejection fraction; type: in vivo, patients with advanced cancer; details: for Mean (SD) change from baseline in LVEF(%): sorafenib 400 mg bid
[4] = Safety: adverse events by NCI-CTCAE v3.0; type: in vivo, patients with advanced cancer; details: N = 53
Summary of the method: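 Patients with advanced cancer took the oral kinase inhibitor at 400 mg bid, continuously, in 28-day cycles. Safety, including laboratory tests, was checked at screening, at baseline and on day 1 of each cycle. Treatment-emergent AEs were graded by NCI-CTCAE v3.0 for incidence, severity, seriousness and drug relationship, and summarized descriptively for all patients with ≥1 dose.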

[5] = retrospective analysis of 18 studies of sorafenib monotherapy
[6] = human, plasma, oral, 400 mg, plasma, Day 1 of cycle 2, sorafenib 400 mg bid
[7] = human, plasma, oral, 400 mg, plasma, Day 1 of cycle 5, sorafenib 400 mg bid
[8] = plasma, Day 1 of cycle 2, sorafenib 400 mg bid
[9] = plasma, Day 1 of cycle 5, sorafenib 400 mg bid

Compound: CNC(=O)c1cc(Oc2ccc(NC(=O)Nc3ccc(Cl)c(C(F)(F)F)c3)cc2)ccn1 [sorafenib]
- Patients reporting cardiac ischemia/infarction AEs ([1]; RCC phase III, patients who crossed over from placebo to sorafenib): 1.4%
- Incidence of treatment-emergent cardiac ischemia/infarction AEs ([1]; randomized phase III HCC study, placebo […]): 2.7%
- Incidence of treatment-emergent cardiac ischemia/infarction AEs ([1]; randomized phase III RCC study, placebo 0.4%): 2.9%
- Overall rate of CHF [1, 5]: 1.6%
- Overall rate of MI [1, 5]: 1.5%
- Treatment-emergent hypertension [1, 5]: 18.6%
- Tmax ([2]; human, plasma, oral, 400 mg): 2 h
- AUC [2, 6]: 42800 ng·h/mL
- AUC [2, 7]: 36000 ng·h/mL
- Cmax [2, 6]: 5400 ng/mL
- Cmax [2, 7]: 4300 ng/mL
- AUCnorm, geometric mean (% CV) [2, 8]: 7.5 (48.4) kg h/L
- C max,norm, geometric mean (% CV) [2, 8]: 1.0 (64.9) kg/L
- C trough, geometric mean (% CV) [2, 8]: 4.1 (73.6) mg/L
- C trough,norm, geometric mean (% CV) [2, 8]: 0.7 (85.4) kg/L
- AUCnorm, geometric mean (% CV) [2, 9]: 6.3 (69.8) kg h/L
- C max,norm, geometric mean (% CV) [2, 9]: 0.8 (72.5) kg/L
- C trough, geometric mean (% CV) [2, 9]: 3.2 (73.8) mg/L
- C trough,norm, geometric mean (% CV) [2, 9]: 0.6 (83.8) kg/L
- t max, median (range) [2, 9]: 2.00 (0–8.05) h
- Relationship between PK parameters (AUC(0–12), C max) and cardiovascular safety parameters (QT/QTc, LVEF, BP, HR) ([2]; sorafenib and its main metabolites, any time point, data not shown): No correlation; also recorded: No relationship was observed
- PD as best response (Efficacy: tumor response; 48 patients evaluable for tumor response, RECIST): 27%
- Patients alive (censored) at time of analysis (Efficacy: tumor response; ITT population (n = 53)): 87%
- Patients who had died by the time of analysis (Efficacy: tumor response; ITT population (n = 53)): 13%
- Median PFS (Efficacy: tumor response; ITT population (n = 53), 95% CI 2.8–6.4 months): 4.1 months
- Median overall survival (Efficacy: tumor response; ITT population (n = 53), censored data): not estimable
- LVEF measurement, individual patient ([3]; RCC patient with diabetes (baseline 67%), Day 1 of cycle 3, MUGA scan): 42.2%
- LVEF measurement, individual patient ([3]; RCC patient with diabetes (baseline 67%), repeat MUGA scan (+16 days)): 50%
- Mean (SD) change from baseline in LVEF(%) ([3]; primary analysis population, Day 1 of cycle 3 (after 2 cycles)): −0.8 (±8.6) LVEF(%) and −0.8 LVEF(%)
- Mean (SD) change from baseline in LVEF(%) ([3]; primary analysis population, Day 1 of cycle 3 (after 2 cycles), listed as Sorafenib): −0.8 (8.6) LVEF(%)
- Mean (SD) change from baseline in LVEF(%) ([3]; primary analysis population, Day 1 of cycle 5 (after 4 cycles)): −1.2 (±7.8) LVEF(%) and −1.2 LVEF(%)
- Mean (SD) change from baseline in LVEF(%) ([3]; primary analysis population, Day 1 of cycle 5 (after 4 cycles), listed as Sorafenib): −1.2 (7.8) LVEF(%)
- Patients with decrease from baseline of ≥10 LVEF(%) ([3]; primary group, after 2 cycles): 12.9% and 13%
- Patients with decrease from baseline of ≥10 LVEF(%) ([3]; primary group, after 4 cycles): 4%
- Mean decline in LVEF(%) ([3]; primary patient group (n = 24), after 4 cycles): 1.2 LVEF(%)
- Mean (SD) change from baseline in LVEF(%) ([3]; secondary analysis population, Day 1 of cycle 3 (after 2 cycles)): −1.0 (8.5) LVEF(%)
- Mean (SD) change from baseline in LVEF(%) ([3]; secondary analysis population, Day 1 of cycle 5 (after 4 cycles)): −1.4 (9.4) LVEF(%)
- Patients with decrease from baseline of ≥10 LVEF(%) ([3]; secondary group, after 2 cycles): 12.0%
- Patients with decrease from baseline of ≥10 LVEF(%) ([3]; secondary group, after 4 cycles): 7.1%
- Mean decline in LVEF(%) ([3]; secondary patient group (n = 14), after 4 cycles): 1.4 LVEF(%)
- Mean decline in LVEF(%) ([3]; secondary patient group (n = 25), after 2 cycles): 1.0 LVEF(%)
- Largest individual decrease in ejection fraction ([3]; single patient without clinical signs of CHF): −24.8 LVEF[%]
- LVEF measurement, individual patient ([3]; thymic cancer patient (baseline 72%), repeat ECHO scan (+3 days)): 60–65%
- Alopecia, drug-related, Grade ≥3 [4]: 0 (0) n (%)
- Alopecia, drug-related, all grades [4]: 13 (25) n (%)
- Dermal change, drug-related, Grade ≥3 [4]: 0 (0) n (%)
- Dermal change, drug-related, all grades [4]: 6 (11) n (%)
- Dermatology—other, drug-related, Grade ≥3 [4]: 1 (2) n (%)
- Dermatology—other, drug-related, all grades [4]: 7 (13) n (%)
- Diarrhea, drug-related, Grade ≥3 [4]: 1 (2) n (%)
- Diarrhea, drug-related, all grades [4]: 15 (28) n (%)
- Fatigue, drug-related, Grade ≥3 [4]: 1 (2) n (%)
- Fatigue, drug-related, all grades [4]: 8 (15) n (%)
- Hand-foot skin reaction, drug-related, Grade ≥3 [4]: 6 (11) n (%)
- Hand-foot skin reaction, drug-related, all grades [4]: 16 (30) n (%)
- Hypertension, drug-related, Grade ≥3 [4]: 1 (2) n (%)
- Hypertension, drug-related, all grades [4]: 6 (11) n (%)
- Mucositis, drug-related, Grade ≥3 [4]: 1 (2) n (%)
- Mucositis, drug-related, all grades [4]: 8 (15) n (%)
- Nausea, drug-related, Grade ≥3 [4]: 0 (0) n (%)
- Nausea, drug-related, all grades [4]: 7 (13) n (%)
- Pain, extremity—limb, drug-related, Grade ≥3 [4]: 0 (0) n (%)
- Pain, extremity—limb, drug-related, all grades [4]: 12 (23) n (%)
- Patients discontinued from the study because of AEs [4]: Seven
- Patients with dose reductions [4]: 43.4%
- Patients with dose reductions because of treatment-emergent AEs [4]: 32.1%
- Patients with drug-related treatment-emergent serious AEs [4]: 4%
